Data reported in ChEMBL document CHEMBL3102768, “Synthesis, biological evaluation and SAR of 3-benzoates of ingenol for treatment of actinic keratosis and non-melanoma skin cancer” (Bioorg Med Chem Lett, 2014).

Experiments:
[1] = test system: Keratinocyte; assay: Induction of proimflammatory activity in human primary epidermal keratinocytes assessed as IL-8 release after 6 hrs relative to ingenol 3-angelate; format: functional
In short: (§1)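 Adult log-phase primary epidermal keratinocytes were seeded at 10,000 cells/well. Cells were incubated with titrated compound for 6 h at 37 °C in 5% CO2. Secreted IL8 was measured by Meso Scale 4-spot cytokine plates or by HTRF. EC50 and Emax were referenced to the maximal response of ingenol 3-angelate.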

[2] = Immunostimulatory activity in polymorphonuclear leukocytes (unknown origin) assessed as induction of oxidative burst after 40 mins by fluorescence assay relative to ingenol 3-angelate; format: functional
In short: (§2)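 PMN were isolated from fresh buffy coats. Cells were incubated 40 min at ambient temperature with titrated compound (top concentration 10 µM) pre-mixed with hydroethidine. Respiratory burst was read as fluorescence at ex 485/em 579 nm. EC50 is the concentration giving 50% of the maximum effect of ingenol 3-angelate; Emax is the maximal response relative to it.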

[3] = biological target: Protein kinase C delta type (Homo sapiens, UniProt Q05655); assay: Activation of PKCdelta (unknown origin) after 40 mins
Chain of Protein kinase C delta type (Q05655 whole entry): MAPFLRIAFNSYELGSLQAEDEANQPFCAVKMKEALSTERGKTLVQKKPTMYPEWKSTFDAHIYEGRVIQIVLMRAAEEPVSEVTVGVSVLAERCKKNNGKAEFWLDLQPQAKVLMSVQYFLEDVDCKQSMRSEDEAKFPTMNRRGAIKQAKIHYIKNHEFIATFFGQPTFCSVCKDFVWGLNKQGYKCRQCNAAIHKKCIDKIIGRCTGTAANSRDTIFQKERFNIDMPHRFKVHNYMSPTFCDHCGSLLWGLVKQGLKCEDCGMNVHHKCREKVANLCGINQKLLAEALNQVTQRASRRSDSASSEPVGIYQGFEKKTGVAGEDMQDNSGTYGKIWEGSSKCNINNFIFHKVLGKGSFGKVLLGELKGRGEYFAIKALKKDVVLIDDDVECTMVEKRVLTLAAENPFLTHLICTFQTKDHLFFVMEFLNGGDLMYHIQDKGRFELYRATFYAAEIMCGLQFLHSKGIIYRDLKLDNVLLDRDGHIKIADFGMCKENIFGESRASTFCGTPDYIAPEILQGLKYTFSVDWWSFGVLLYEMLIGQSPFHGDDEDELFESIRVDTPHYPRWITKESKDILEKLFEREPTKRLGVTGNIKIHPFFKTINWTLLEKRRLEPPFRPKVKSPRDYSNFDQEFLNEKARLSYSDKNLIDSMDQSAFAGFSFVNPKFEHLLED
In short: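 In vitro PKCδ phosphorylation of a PKC peptide substrate, with 0.05 mg/mL phosphatidylserine and no diacylglycerol. Compounds were tested as a twelve-point semilog dilution series starting at 10 µM. The reaction was started with ATP and run 40 min at room temperature.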

[4] = Immunostimulatory activity in polymorphonuclear leukocytes (unknown origin) assessed as induction of oxidative burst after 40 mins by fluorescence assay; format: functional, cell-based; in short: as §2
[5] = test system: Keratinocyte; assay: Induction of proimflammatory activity in human primary epidermal keratinocytes assessed as TNFalpha release after 6 hrs relative to ingenol 3-angelate; format: functional
In short: (§3)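 Adult log-phase primary epidermal keratinocytes were seeded at 10,000 cells/well. Cells were incubated with titrated compound for 6 h at 37 °C in 5% CO2. Secreted TNFα was measured by Meso Scale 4-spot cytokine plates. EC50 and Emax were referenced to the maximal response of ingenol 3-angelate.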

[6] = Chemical stability of the compound in aqueous buffer with less than 30% organic solvent assessed as compound recovery at pH 7.4 measured over 16 hrs by HPLC analysis; format: physicochemical; settings: read-out: Drug recovery
In short: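 A DMSO stock was diluted into pre-heated (37 °C) aqueous buffer pH 7.4 to ≤30% v/v organic content. The solution was held at 37 °C in the HPLC autosampler and injected within 5 min, then repeatedly over 16 h. Recovery was taken from the decrease in compound peak area, with UV detection normally at 270 nm.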

[7] = test system: Keratinocyte; assay: Induction of proimflammatory activity in human primary epidermal keratinocytes assessed as TNFalpha release after 6 hrs; format: functional, cell-based; in short: as §3
[8] = test system: HeLa; assay: Induction of necrosis in human HeLa cells assessed as remaining metabolic activity after 30 mins by resazurin dye-based assay; format: functional; settings: 0.5 h, read-out: LC50 (the source's name)
In short: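 HeLa cells were exposed to increasing concentrations up to 400 µM for 30 min at 37 °C. Metabolic activity was then measured with a resazurin-based dye (PrestoBlue). LC50 is the concentration giving 50% loss of metabolic activity.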

[9] = test system: Keratinocyte; assay: Induction of proimflammatory activity in human primary epidermal keratinocytes assessed as IL-8 release after 6 hrs; format: functional, cell-based; in short: as §1

Structure (SMILES) | Emax [1] [%] | Emax [2] [%] | EC50 [3] [µM] | EC50 [4] [µM] | Emax [5] [%] | remaining at 16 h [6] [%] | EC50 [7] [µM] | CC50 [8] [µM] | EC50 [9] [µM]
CC1=C[C@]23C(=O)[C@@H](C=C(CO)[C@@H](O)[C@]2(O)[C@H]1OC(=O)c1ccccc1)[C@H]1[C@@H](C[C@H]3C)C1(C)C | 54 | 110 | 0.0061 | 0.006 | 60 | – | – | – | –
CNc1cccc(Cl)c1C(=O)O[C@H]1C(C)=C[C@]23C(=O)[C@@H](C=C(CO)[C@@H](O)[C@]12O)[C@H]1[C@@H](C[C@H]3C)C1(C)C | 105 | 124 | – | 0.021 | 97 | > 95 | 0.021 | 145 | 0.018
CNc1cccc(F)c1C(=O)O[C@H]1C(C)=C[C@]23C(=O)[C@@H](C=C(CO)[C@@H](O)[C@]12O)[C@H]1[C@@H](C[C@H]3C)C1(C)C | 145 | 123 | – | 0.0093 | 174 | 74 | 0.0041 | 152 | 0.003
CC1=C[C@]23C(=O)[C@@H](C=C(CO)[C@@H](O)[C@]2(O)[C@H]1OC(=O)c1c(C)cccc1NCc1ccccc1)[C@H]1[C@@H](C[C@H]3C)C1(C)C | 122 | 103 | – | 0.042 | 126 | > 95 | 0.0076 | 187 | 0.0038
COc1cccc(NCc2ccccc2)c1C(=O)O[C@H]1C(C)=C[C@]23C(=O)[C@@H](C=C(CO)[C@@H](O)[C@]12O)[C@H]1[C@@H](C[C@H]3C)C1(C)C | 117 | 112 | – | 0.023 | 120 | > 95 | 0.019 | 400 | 0.0066
CC(=O)Nc1cccc(C)c1C(=O)O[C@H]1C(C)=C[C@]23C(=O)[C@@H](C=C(CO)[C@@H](O)[C@]12O)[C@H]1[C@@H](C[C@H]3C)C1(C)C | 92 | 113 | 0.988 | 0.538 | 92 | 82 | 0.632 | – | 0.534
CC1=C[C@]23C(=O)[C@@H](C=C(CO)[C@@H](O)[C@]2(O)[C@H]1OCc1ccccc1)[C@H]1[C@@H](C[C@H]3C)C1(C)C | 58 | – | > 10 | 4.54 | – | > 95 | – | 378 | 4.52
CC1=C[C@]23C(=O)[C@@H](C=C(CO)[C@@H](O)[C@]2(O)[C@H]1OC(=O)c1ccccc1C)[C@H]1[C@@H](C[C@H]3C)C1(C)C | 58 | 107 | – | 0.0057 | 64 | 73 | 0.013 | 115 | 0.015
CC1=C[C@]23C(=O)[C@@H](C=C(CO)[C@@H](O)[C@]2(O)[C@H]1OC(=O)c1ccccc1C(C)C)[C@H]1[C@@H](C[C@H]3C)C1(C)C | 86 | 120 | – | 0.011 | 96 | 70 | 0.0057 | 110 | 0.0044
COc1ccccc1C(=O)O[C@H]1C(C)=C[C@]23C(=O)[C@@H](C=C(CO)[C@@H](O)[C@]12O)[C@H]1[C@@H](C[C@H]3C)C1(C)C | 100 | 107 | 0.0257 | 0.0068 | 100 | 70 | 0.038 | 220 | 0.042
CC1=C[C@]23C(=O)[C@@H](C=C(CO)[C@@H](O)[C@]2(O)[C@H]1OC(=O)c1ccccc1OC(C)C)[C@H]1[C@@H](C[C@H]3C)C1(C)C | 105 | 113 | – | 0.0087 | 101 | 65 | 0.004 | 192 | 0.0027
CC1=C[C@]23C(=O)[C@@H](C=C(CO)[C@@H](O)[C@]2(O)[C@H]1OC(=O)c1ccccc1N)[C@H]1[C@@H](C[C@H]3C)C1(C)C | 101 | 116 | – | 0.015 | 112 | 58 | 0.0055 | 199 | 0.0034
CC1=C[C@]23C(=O)[C@@H](C=C(CO)[C@@H](O)[C@]2(O)[C@H]1OC(=O)c1ccccc1NCc1ccccc1)[C@H]1[C@@H](C[C@H]3C)C1(C)C | 115 | 127 | – | 0.0086 | 128 | 65 | 0.0015 | 168 | 0.0012
CCCCCCCCCCCCNc1ccccc1C(=O)O[C@H]1C(C)=C[C@]23C(=O)[C@@H](C=C(CO)[C@@H](O)[C@]12O)[C@H]1[C@@H](C[C@H]3C)C1(C)C | 111 | 78 | – | 0.025 | 150 | – | 0.014 | 400 | 0.016
CCCCCCCCCCCCCCCCNc1ccccc1C(=O)O[C@H]1C(C)=C[C@]23C(=O)[C@@H](C=C(CO)[C@@H](O)[C@]12O)[C@H]1[C@@H](C[C@H]3C)C1(C)C | 125 | 94 | – | 1.34 | 120 | 90 | 0.2 | – | 0.061
COc1cccc(OC)c1C(=O)O[C@H]1C(C)=C[C@]23C(=O)[C@@H](C=C(CO)[C@@H](O)[C@]12O)[C@H]1[C@@H](C[C@H]3C)C1(C)C | 107 | 116 | 0.156 | 0.084 | 113 | > 95 | 0.057 | 400 | 0.044
CC1=C[C@]23C(=O)[C@@H](C=C(CO)[C@@H](O)[C@]2(O)[C@H]1OC(=O)c1c(Cl)cccc1Cl)[C@H]1[C@@H](C[C@H]3C)C1(C)C | 45 | 123 | 0.0198 | 0.021 | 42 | > 95 | 0.278 | 59 | 0.113
CC1=C[C@]23C(=O)[C@@H](C=C(CO)[C@@H](O)[C@]2(O)[C@H]1OC(=O)c1c(C)cccc1Cl)[C@H]1[C@@H](C[C@H]3C)C1(C)C | 52 | 130 | – | 0.0066 | 52 | > 95 | 0.054 | 126 | 0.051
COc1cccc(N)c1C(=O)O[C@H]1C(C)=C[C@]23C(=O)[C@@H](C=C(CO)[C@@H](O)[C@]12O)[C@H]1[C@@H](C[C@H]3C)C1(C)C | 111 | 109 | – | 0.025 | 83 | > 95 | 0.108 | – | 0.041
CC1=C[C@]23C(=O)[C@@H](C=C(CO)[C@@H](O)[C@]2(O)[C@H]1OC(=O)c1c(N)cccc1Cl)[C@H]1[C@@H](C[C@H]3C)C1(C)C | 104 | 161 | – | 0.0071 | 108 | 93 | 0.028 | 185 | 0.02
CC1=C[C@]23C(=O)[C@@H](C=C(CO)[C@@H](O)[C@]2(O)[C@H]1OC(=O)c1c(N)cccc1F)[C@H]1[C@@H](C[C@H]3C)C1(C)C | 104 | 133 | – | 0.012 | 104 | 66 | 0.01 | 201 | 0.0086
CNc1cccc(C)c1C(=O)O[C@H]1C(C)=C[C@]23C(=O)[C@@H](C=C(CO)[C@@H](O)[C@]12O)[C@H]1[C@@H](C[C@H]3C)C1(C)C | 127 | 136 | – | 0.046 | 143 | > 95 | 0.016 | 105 | 0.012
C/C=C(/C)C(=O)O[C@H]1C(C)=C[C@]23C(=O)[C@@H](C=C(CO)[C@@H](O)[C@]12O)[C@H]1[C@@H](C[C@H]3C)C1(C)C [INGENOL MEBUTATE] | – | – | – | 0.0087 | – | – | – | 230 | –
